Reference: ChEMBL document CHEMBL2396633, “Effects of cytoprotective antioxidants on lymphocytes from representative mitochondrial neurodegenerative diseases” (Bioorg Med Chem, 2013)
Calls of active or inactive are those of the source. No cut-off for these calls is given here.

Assays:
Homo sapiens [1] = species on record: Homo sapiens; test: Antioxidant activity in Alzheimer's disease patient AG06849 cells assessed as suppression of diethyl maleate-induced ROS generation at 0.025 to 2.5 uM preincubated for 18 hrs prior to diethyl maleate-challenge measured after 1 hr by FACS flow cytometric analysis in presence of DCFH-DA; assay type: functional
Outline: (§1)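 Lymphocytes (Coriell, RPMI with 15% FBS) or CCRF-CEM cells (RPMI with 10% FBS), 2.5 × 10⁵ cells/mL, exposed to compounds for 18 h at 37 °C, then 5 mM diethyl maleate for 1 h. Cells washed in PBS, loaded with 10 µM DCFH-DA in PBS/10 mM glucose for 25 min at 37 °C in the dark. DCF read by flow cytometry (488 nm excitation, 530 nm emission). Mean ± S.E.M., three experiments in duplicate.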

GM15850 [2] = test: Effect on total ATP level in Friedreich's ataxia disease patient GM15850 cells at 10 uM after 48 hrs by bioluminescence assay relative to control; assay type: functional, Homo sapiens
Outline: (§2)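 Lymphocytes were adapted to glucose-free RPMI with 25 mM galactose for at least one week. Cells at 2 × 10⁵ cells/mL were given compound at final 5, 10 or 25 µM for 48 h at 37 °C, 5% CO₂. Total intracellular ATP was measured by luciferase bioluminescence kit and expressed as % of untreated control.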

CCRF-CEM [3] = test: Antioxidant activity in human CCRF-CEM cells assessed as suppression of diethyl maleate-induced ROS generation at 0.25 uM preincubated for 18 hrs prior to diethyl maleate-challenge measured after 1 hr by FACS flow cytometric analysis in presence of DCFH-DA; assay type: functional, cell-based; outline: as §1
[4] = Effect on total ATP level in Leber's optic atrophy disease patient GM10744 cells at 10 uM after 48 hrs by bioluminescence assay relative to control; assay type: functional, Homo sapiens; outline: as §2
CCRF-CEM [5] = test: Antioxidant activity in human CCRF-CEM cells assessed as suppression of diethyl maleate-induced ROS generation at 2.5 uM preincubated for 18 hrs prior to diethyl maleate-challenge measured after 1 hr by FACS flow cytometric analysis in presence of DCFH-DA; assay type: functional, cell-based; outline: as §1
[6] = Effect on total ATP level in CoQ10-deficient human GM17932 cells at 5 uM after 48 hrs by bioluminescence assay relative to control; assay type: functional; outline: as §2
[7] = Effect on total ATP level in CoQ10-deficient human GM17932 cells at 10 uM after 48 hrs by bioluminescence assay relative to control; assay type: functional; outline: as §2
[8] = Effect on total ATP level in CoQ10-deficient human GM17932 cells at 25 uM after 48 hrs by bioluminescence assay relative to control; assay type: functional; outline: as §2
[9] = Inhibition of NADH-ubiquinone oxidoreductase in bovine heart mitochondria after 5 mins by spectrophotometric analysis; design: species or system Bos taurus
Outline: (§3)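 Bovine heart submitochondrial particles, 12 µg, incubated 5 min at 39 °C with compound in 50 mM phosphate pH 7.4, 0.25 M sucrose, 1 mM MgCl₂, 2 mM KCN, plus antimycin A. Reaction started with 50 µM NADH and 50 µM coenzyme Q₁; NADH loss read at 340 nm. K_I derived. Mean of three experiments in triplicate.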

GM15850 [10] = test: Effect on total ATP level in Friedreich's ataxia disease patient GM15850 cells at 25 uM after 48 hrs by bioluminescence assay relative to control; assay type: functional, Homo sapiens; outline: as §2
[11] = Effect on total ATP level in Leber's optic atrophy disease patient GM10744 cells at 25 uM after 48 hrs by bioluminescence assay relative to control; assay type: functional, Homo sapiens; outline: as §2
Bos taurus [12] = species on record: Bos taurus; test: Inhibition of NADH oxidase activity of bovine heart mitochondrial […] at 5 uM after 5 mins by spectrophotometric analysis relative to control; values are per cent of control
CCRF-CEM [13] = test: Antioxidant activity in human CCRF-CEM cells assessed as suppression of diethyl maleate-induced ROS generation preincubated for 18 hrs prior to diethyl maleate-challenge measured after 1 hr by FACS flow cytometric analysis in presence of DCFH-DA; assay type: functional, cell-based; outline: as §1
Bos taurus [14] = species on record: Bos taurus; test: Inhibition of NADH oxidase activity of bovine heart mitochondrial […] at 10 uM after 5 mins by spectrophotometric analysis relative to control; values are per cent of control
Bos taurus [15] = species on record: Bos taurus; test: Inhibition of NADH-ubiquinone oxidoreductase in bovine heart mitochondria after 5 mins by spectrophotometric analysis relative to control; outline: as §3
Homo sapiens [16] = species on record: Homo sapiens; test: Antioxidant activity in Leber's optic atrophy disease patient GM10744 cells assessed as suppression of diethyl maleate-induced ROS generation at 0.025 to 2.5 uM preincubated for 18 hrs prior to diethyl maleate-challenge measured after 1 hr by FACS flow cytometric analysis in presence of DCFH-DA; assay type: functional; outline: as §1
GM15850 [17] = test: Effect on total ATP level in Friedreich's ataxia disease patient GM15850 cells at 5 uM after 48 hrs by bioluminescence assay relative to control; assay type: functional, Homo sapiens; outline: as §2
Bos taurus [18] = species on record: Bos taurus; test: Inhibition of NADH oxidase activity of bovine heart mitochondrial […] at 1 uM after 5 mins by spectrophotometric analysis relative to control; values are per cent of control
[19] = Effect on total ATP level in Leber's optic atrophy disease patient GM10744 cells at 5 uM after 48 hrs by bioluminescence assay relative to control; assay type: functional, Homo sapiens; outline: as §2
GM15850 [20] = test: Cytoprotective activity against diethyl maleate-induced oxidative stress in Friedreich's ataxia disease patient GM15850 cells assessed as cell viability at 0.5 uM preincubated for 15 hrs prior to diethyl maleate-challenge measured after 6 hrs by hemocytometer-based assay; assay type: functional; settings: Homo sapiens
Outline: (§4)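 Cells seeded at 5 × 10⁵ cells/mL, preincubated with 0.5 or 2.5 µM compound at 37 °C, 5% CO₂, then given 5 mM diethyl maleate for 6 h. Viable cells counted by trypan blue exclusion on a hemocytometer. Viability expressed as % of untreated control. Three independent experiments in triplicate, mean ± S.E.M.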

CCRF-CEM [21] = test: Cytoprotective activity against diethyl maleate-induced oxidative stress in human CCRF-CEM cells assessed as cell viability at 2.5 uM preincubated for 15 hrs prior to diethyl maleate-challenge measured after 6 hrs by hemocytometer-based assay; assay type: functional; outline: as §4
Homo sapiens [22] = species on record: Homo sapiens; test: Effect on total ATP level in Leber's optic atrophy disease patient GM10744 cells after 48 hrs by bioluminescence assay; assay type: functional; outline: as §2
Homo sapiens [23] = species on record: Homo sapiens; test: Cytoprotective activity against diethyl maleate-induced oxidative stress in Leber's optic atrophy disease patient GM10744 cells assessed as cell viability at 2.5 uM preincubated for 15 hrs prior to diethyl maleate-challenge measured after 6 hrs by hemocytometer-based assay; assay type: functional; outline: as §4
Homo sapiens [24] = species on record: Homo sapiens; test: Effect on total ATP level in CoQ10-deficient human GM17932 cells after 48 hrs by bioluminescence assay; assay type: functional; outline: as §2
CCRF-CEM [25] = test: Cytoprotective activity against diethyl maleate-induced oxidative stress in human CCRF-CEM cells assessed as cell viability at 0.5 uM preincubated for 15 hrs prior to diethyl maleate-challenge measured after 6 hrs by hemocytometer-based assay; assay type: functional; outline: as §4
Homo sapiens [26] = species on record: Homo sapiens; test: Cytoprotective activity against diethyl maleate-induced oxidative stress in Leigh's syndrome patient GM13740 cells assessed as cell viability at 0.5 uM preincubated for 15 hrs prior to diethyl maleate-challenge measured after 6 hrs by hemocytometer-based assay; assay type: functional; outline: as §4
Homo sapiens [27] = species on record: Homo sapiens; test: Cytoprotective activity against diethyl maleate-induced oxidative stress in Parkinson's disease patient GM15010 cells assessed as cell viability at 0.5 uM preincubated for 15 hrs prior to diethyl maleate-challenge measured after 6 hrs by hemocytometer-based assay; assay type: functional; outline: as §4
Homo sapiens [28] = species on record: Homo sapiens; test: Cytoprotective activity against diethyl maleate-induced oxidative stress in Parkinson's disease patient GM15010 cells assessed as cell viability at 2.5 uM preincubated for 15 hrs prior to diethyl maleate-challenge measured after 6 hrs by hemocytometer-based assay; assay type: functional; outline: as §4
Homo sapiens [29] = species on record: Homo sapiens; test: Cytoprotective activity against diethyl maleate-induced oxidative stress in Leber's optic atrophy disease patient GM10744 cells assessed as cell viability at 0.5 uM preincubated for 15 hrs prior to diethyl maleate-challenge measured after 6 hrs by hemocytometer-based assay; assay type: functional; outline: as §4
Homo sapiens [30] = species on record: Homo sapiens; test: Cytoprotective activity against diethyl maleate-induced oxidative stress in Alzheimer's disease patient AG06849 cells assessed as cell viability at 2.5 uM preincubated for 15 hrs prior to diethyl maleate-challenge measured after 6 hrs by hemocytometer-based assay; assay type: functional; outline: as §4
Homo sapiens [31] = species on record: Homo sapiens; test: Cytoprotective activity against diethyl maleate-induced oxidative stress in Alzheimer's disease patient AG06849 cells assessed as cell viability at 0.5 uM preincubated for 15 hrs prior to diethyl maleate-challenge measured after 6 hrs by hemocytometer-based assay; assay type: functional; outline: as §4
GM15850 [32] = test: Effect on total ATP level in Friedreich's ataxia disease patient GM15850 cells after 48 hrs by bioluminescence assay; assay type: functional; settings: Homo sapiens; outline: as §2
Homo sapiens [33] = species on record: Homo sapiens; test: Cytoprotective activity against diethyl maleate-induced oxidative stress in Leigh's syndrome patient GM13740 cells assessed as cell viability at 2.5 uM preincubated for 15 hrs prior to diethyl maleate-challenge measured after 6 hrs by hemocytometer-based assay; assay type: functional; outline: as §4
GM15850 [34] = test: Cytoprotective activity against diethyl maleate-induced oxidative stress in Friedreich's ataxia disease patient GM15850 cells assessed as cell viability at 2.5 uM preincubated for 15 hrs prior to diethyl maleate-challenge measured after 6 hrs by hemocytometer-based assay; assay type: functional; settings: Homo sapiens; outline: as §4
CCRF-CEM [35] = test: Antioxidant activity in human CCRF-CEM cells assessed as suppression of diethyl maleate-induced ROS generation at 0.025 to 2.5 uM preincubated for 18 hrs prior to diethyl maleate-challenge measured after 1 hr by FACS flow cytometric analysis in presence of DCFH-DA; assay type: functional, cell-based; outline: as §1

Row | IC50 [9] | Ki [9] | residual activity (Bos taurus [12]) | residual activity (Bos taurus [14]) | Imax (Bos taurus [15]) | residual activity (Bos taurus [18]) | SMILES | Activity (Homo sapiens [1]) | Activity (GM15850 [2]) | Activity (CCRF-CEM [3]) | Activity [4] | Activity (CCRF-CEM [5]) | Activity [6] | Activity [7] | Activity [8] | Activity (GM15850 [10]) | Activity [11] | Activity (CCRF-CEM [13]) | Activity (Homo sapiens [16]) | Activity (GM15850 [17]) | Activity [19] | also measured
1 | 1 µM | 0.7 µM | 22% | 15% | 85% | 50% | Cc1nc(N(C)C)nc(CCCCCCCCCCO)c1O | Active | 46.3% | Active | 45.6% | Active | 98.8% | 86.1% | 46.4% | 27.7% | 20.7% | Dose-dependent effect | Active | 77.2% | 75.5% | –
2 | 6 µM | 4 µM | 19.3% | 13.2% | 84% | 57.4% | COC1=C(OC)C(=O)C(CCCCCCCCCCO)=C(C)C1=O [IDEBENONE] | Active | 45.6% | – | 29.9% | – | 79.8% | 45.7% | 1.6% | 2.6% | 3% | Dose-dependent effect | Active | 73% | 55.7% | Activity (GM15850 [20]): inactive; Activity (CCRF-CEM [21]): Active; Activity (Homo sapiens [22]): Dose-dependent effect; Activity (Homo sapiens [23]): Active; Activity (Homo sapiens [24]): Dose-dependent effect; Activity (CCRF-CEM [25]): inactive; Activity (Homo sapiens [26]): inactive; Activity (Homo sapiens [27]): inactive; Activity (Homo sapiens [28]): Active; Activity (Homo sapiens [29]): inactive; Activity (Homo sapiens [30]): Active; Activity (Homo sapiens [31]): inactive; Activity (GM15850 [32]): Dose-dependent effect; Activity (Homo sapiens [33]): Active; Activity (GM15850 [34]): Active; Activity (CCRF-CEM [35]): Active
3 | > 200 µM | > 200 µM | 82.4% | 61.5% | – | 93% | CCCCCCCCCCC1=C(C)C(=O)C(OC)=C(OC)C1=O [DECYLUBIQUINONE] | Active | 76.4% | Active | 63.4% | Active | 100% | 86.2% | 71.1% | 62.7% | 47% | Dose-dependent effect | Active | 92.8% | 75.1% | Activity (GM15850 [20]): Active; Activity (CCRF-CEM [25]): Active; Activity (Homo sapiens [26]): Active; Activity (Homo sapiens [27]): Active; Activity (Homo sapiens [29]): Active; Activity (Homo sapiens [31]): Active
